System: MS2 coat protein
Test: apparent Kd, MS2 coat protein; higher = weaker binding; RNA-MaP array
Outline: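 Apparent Kd values come from the median of binding-curve fits to single clusters. To obtain them, designed RNAs transcribed on an Illumina sequencing chip from sequenced DNA templates were incubated at room temperature with fluorescently labeled MS2 coat protein at 1.5 nM to 3 μM, with or without input ligand, for 0.8–1.5 h at the lowest and 10–20 min at the highest concentrations. Designs measured on fewer than 10 clusters were excluded.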

[1] = designed as: ON switch for flavin mononucleotide, no ligand
[2] = ligand present: flavin mononucleotide, designed as: ON switch for flavin mononucleotide
[3] = designed as: OFF switch for flavin mononucleotide, no ligand
[4] = ligand present: flavin mononucleotide, designed as: OFF switch for flavin mononucleotide
[5] = designed as: OFF switch for theophylline, no ligand
[6] = ligand present: theophylline, designed as: OFF switch for theophylline
[7] = designed as: ON switch for theophylline, no ligand
[8] = ligand present: theophylline, designed as: ON switch for theophylline

## CUAAGCUCGGACAAGGAUAUUAAUUACUAGACAUGAGGAUCACCCAUGUCAACAGACUGGAGGAUUAAGAAGGUGAUUGAAAACCC
[1]
  apparent Kd: 21.8 nM
[2]
  apparent Kd: 19.4 nM

## CUAAUGGAAGGAUAUACAUGAGGAUCACCCAUGUUUAAGUGAUUAGCGAAUUGUCAACGUAGAAGGUCCAAUUA
[3]
  apparent Kd: 42.6 nM
[4]
  apparent Kd: 84.3 nM

## CUACCUACAGGAUAUACAUGAGGAUCACCCAUGUUUCAACGUGGAACAGGUUGAACAUGUAGAAGGGAAUCGUU
[3]
  apparent Kd: 20.4 nM
[4]
  apparent Kd: 17.2 nM

## CUACGCAUAGGAUAUGCCUACUGGGACAUGAGGAUCACCCAUGUGUUAUUAUCAGCUCCGGCAGAAGGAUGGUACU
[3]
  apparent Kd: 29.1 nM
[4]
  apparent Kd: 11.8 nM

## CUACGGACGGAAGGAUAUAUACGGGUGCCCAGUAUAGAAGGUCCAUACAUGAGGAUCACCCAUGUCAUUAAACCUACGGAGGAG
[1]
  apparent Kd: 145 nM
[2]
  apparent Kd: 80.6 nM

## CUCCCACAUGAGGAUCACCCAUGUAUGAAAAUACAAGGAUAUGGCGUCCUGAUUAGCGGCCCAGAAGGUGUGCUUU
[1]
  apparent Kd: 114 nM
[2]
  apparent Kd: 70.2 nM

## CUCCUCACCGUGAGGAUAUAGUAUUCCGGUUGUUACUAGAAGGCACAUGAGGAUCACCCAUGUUACGGUUCCCA
[3]
  apparent Kd: 13.4 nM
[4]
  apparent Kd: 50.6 nM

## CUCCUGGAAGGAUAUGUGUUUCAGGACAUGAGGAUCACCCAUGUAGAACCUCUCUCCCGCACAGAAGGUCCAUUGU
[3]
  apparent Kd: 74.3 nM
[4]
  apparent Kd: 247 nM

## CUGAACUAAGGAUAUACGGCCCUCAAUUAUAAUUCUGUGAAACAUGAGGAUCACCCAUGUAGAAGGUAGUCGAC
[3]
  apparent Kd: 14.1 nM
[4]
  apparent Kd: 18.1 nM

## CUGACGUAGGAAGAUAUCUGGAACAAGGAUACCAGUAAACCAACAUACCCUUGGCAGCCUAAAACAUGAGGAUCACCCAUGUAAU
[5]
  apparent Kd: 12.4 nM
[6]
  apparent Kd: 14.6 nM

## CUGUUAAGUAAAGGAUAUCCUCCAACAGCUAGAGGAGAAGGUUACUCCUUAAUCCACAUGAGGAUCACCCAUGUUAGUGUAAGU
[1]
  apparent Kd: 11.5 nM
[2]
  apparent Kd: 10.1 nM

## CUGUUACAUGAGGAUCACCCAUGUUUUUGGUUAAGAGGAUAUGGCACAUGGUUAAACGUUCCAGAAGGCUUUGCAC
[1]
  apparent Kd: 11.8 nM
[2]
  apparent Kd: 8.94 nM

## CUGUUCGUAGGAUAUACUGAAACACGGGACAUUCUGAUUAGACAUGAGGAUCACCCAUGUAGAAGGACGCACGU
[3]
  apparent Kd: 17.4 nM
[4]
  apparent Kd: 16.9 nM

## CUUAUCAUAGGAUAUACAUGAGGAUCACCCAUGUAGUAGCAUAUAUAUAGUUUCCCAAGUAGAAGGAUGUACAC
[3]
  apparent Kd: 9.43 nM
[4]
  apparent Kd: 7.9 nM

## CUUCAACAUGAGGAUCACCCAUGUAGUGAUACCAGUCACUCAUACGACCCUUGGCAGCACAUUUUCUGUCGGCAUGUAGACGAUC
[7]
  apparent Kd: 121 nM
[8]
  apparent Kd: 59.9 nM

## CUUGAACCAUCACAUGAGGAUCACCCAUGUAGACUAUAAACUGAGGAUAUCACAGCGAGCAGUCAUGAGAAGGCAGAAUGACGG
[1]
  apparent Kd: 15.3 nM
[2]
  apparent Kd: 13.6 nM

## GAAAAGGACAAAGGAUAUGGGUAGGCAAUCAAUCCAGAAGGUAGACCAGGCAACCUAAACAAACAUGAGGAUCACCCAUGUUAG
[1]
  apparent Kd: 16.6 nM
[2]
  apparent Kd: 14.3 nM

## GAAAUCAGAGGAUAUCAGUCAUGUCACAUGAGGAUCACCCAUGUUUGUGUUUUGGUAGAUUGAGAAGGCUGCGACC
[3]
  apparent Kd: 16.6 nM
[4]
  apparent Kd: 9.66 nM

## GAAGUCGCCGAGAAGGGAGCGAAACUCUCUAUCACAUGAGGAUCACCCAUGUAGUUCUCGUGAGCUCAGGAUAUCGUCGAACGC
[3]
  apparent Kd: 14.5 nM
[4]
  apparent Kd: 10.5 nM

## GACAGACAUGAGGAUCACCCAUGUGAUACAGGCGUAGGAUAUUCGUGAGGAUACAGAAAAGAAGAAGGACGGGAAG
[1]
  apparent Kd: 40.3 nM
[2]
  apparent Kd: 38 nM

## GACCGGUAUCCAGGAUAUGCAAUUAUUUACAUGAGGAUCACCCAUGUCGCAAGAGUAGGGGUGUAGCAGAAGGGGACAACAGCA
[3]
  apparent Kd: 70.7 nM
[4]
  apparent Kd: 62.7 nM

## GAGUCGCGAGGAUAUGGAAUGGACUACAUGAGGAUCACCCAUGUCCUUUCCCUUGUUUGUCCAGAAGGCGCCAUCC
[3]
  apparent Kd: 27 nM
[4]
  apparent Kd: 24.4 nM

## GAUCAUUUAGUGAGGAUAUGUCUCCUGCAAAGUCGACAGAAGGCACAUGAGGAUCACCCAUGUUCGCUUCGGAU
[3]
  apparent Kd: 5 nM
[4]
  apparent Kd: 5.75 nM

## GCAGGACAUGAGGAUCACCCAUGUGAGGGCAGAGGAGGAUAUAACUACCACUAUUGAUCGUUAGAAGGCCUAGAGG
[1]
  apparent Kd: 40 nM
[2]
  apparent Kd: 26 nM

## GCCAUAAAAGAGAAGGGCGGCCACCUACGAACCGCAGGAUAUCUUUGCUUUCCUCGGACAUGAGGAUCACCCAUGUGGCCAAUA
[3]
  apparent Kd: 97.3 nM
[4]
  apparent Kd: 160 nM

## GCCCGGACACAAGGAUAUCAGACCAAUACAUGAGGAUCACCCAUGUCGGGCCUCUAAGUACGACCUGAGAAGGUGUCUCCCAGU
[3]
  apparent Kd: 421 nM
[4]
  apparent Kd: 345 nM

## GCCGACCUCACAUGAGGAUCACCCAUGUGCCGGAAACUACUGAGAAGGGCUCUAAUUCCAGGCGAGCAGGAUAUCAUAAAAUAG
[1]
  apparent Kd: 17.4 nM
[2]
  apparent Kd: 8.78 nM

## GCGAACGGACCGUUGCCUUCCUGUGUGCGGCGAGGACCGGUACGGCCGCCACUCGACUGCGUACAUGAGGAUCACCCAUGUUAGA
Designed as: OFF switch for tryptophan, no ligand
  apparent Kd: 26.5 nM
Ligand present: tryptophan, designed as: OFF switch for tryptophan
  apparent Kd: 66.3 nM

## GCUGAUCAACCCUAGGAUAUCACCCAUACCACAUGAGGAUCACCCAUGUCGGGUUGCUAUGUGGCUGAGAAGGAGGUGCACUAUAC
[1]
  apparent Kd: 23 nM
[2]
  apparent Kd: 8.76 nM

## GCUUUAUUCUAGAAGGCUUAUCAUGCAUAAUGUCUAGAAGUUCAGACAUGAGGAUCACCCAUGUAAGAGGAUAUAGCGUAAAGU
[3]
  apparent Kd: 26.9 nM
[4]
  apparent Kd: 31.3 nM

## GCUUUGCUGUGGUCCCUGAUACAUGAGGAUCACCCAUGUGAGAAGGAUAUUCAGAAUGGUCUCCCGAAGAAGGUCUGCACCUGG
[3]
  apparent Kd: 15.4 nM
[4]
  apparent Kd: 11.3 nM

## GGACAACAUGAGGAUCACCCAUGUCCUGAUACCAGUCAGCGCAGUGACCCUUGGCAGCAGACGGAUACGAAAUAACUGAGAGAUA
[7]
  apparent Kd: 40.6 nM
[8]
  apparent Kd: 42.1 nM

## GGACAUUGUCCUAUUCACAUGAGGAUCACCCAUGUCACAACUAGAAGGGAGCGAUAACAAUUUCCUCAGGAUAUAGUUCGCGGC
[1]
  apparent Kd: 28.2 nM
[2]
  apparent Kd: 24.7 nM

## GGGAUACAUGAGGAUCACCCAUGUCAGGAUAUCUUUUACCGGCACGACAAUCAUAUGAAGAGAAGGGACUAUAU
[3]
  apparent Kd: 35 nM
[4]
  apparent Kd: 31.9 nM

## GGGCGCCGAGGAUAUCACAGGAGUAACAUGAGGAUCACCCAUGUAUCAGUGGGCGUAAUAUGAGAAGGCGGUGGUU
[3]
  apparent Kd: 85.5 nM
[4]
  apparent Kd: 43.5 nM

## GGUAUGUCAGGAUAUUAAUGGUCAGUAACGGAACAGAGGAGUAAGAAGGGACAUGAGGAUCACCCAUGUAUUCG
[3]
  apparent Kd: 17.1 nM
[4]
  apparent Kd: 16.4 nM

## GGUUCCGCUAAGGUGAAACAUGAGGAUCACCCAUGUCAAUCUGAGGAUAUUUAUCUCGACGAGGCAAAGAAGGCAGACUCGCGG
[3]
  apparent Kd: 9.53 nM
[4]
  apparent Kd: 14.8 nM

## GGUUCUUGUUGACGUUUAUACAUGAGGAUCACCCAUGUUGCGCAGGAUAUUUCACAUUGAUAGAGAAAGAAGGGCGAUGUACGU
[1]
  apparent Kd: 10.4 nM
[2]
  apparent Kd: 8.68 nM

## GGUUGGUCGCAGGAUACCAGUCCACCCGUGAUACUGCUAAACAUGAGGAUCACCCAUGUCGACCCUUGGCAGCCUGUCCAUGCGU
[5]
  apparent Kd: 16.3 nM
[6]
  apparent Kd: 124 nM

## GUACAGGAAGGAUAUACCAGGUAAGUUAAGUUUUCACAUUGACAUGAGGAUCACCCAUGUAGAAGGUCCCUAUA
[3]
  apparent Kd: 36.7 nM
[4]
  apparent Kd: 31.7 nM

## GUACCACAGUCGGCCGCCACUAAGUUGUAUUCCAGCAGGACGAAACAUGAGGAUCACCCAUGUCCUAGGACCGGGACUUCCGUCG
Designed as: ON switch for tryptophan, no ligand
  apparent Kd: 21.2 nM
Ligand present: tryptophan, designed as: ON switch for tryptophan
  apparent Kd: 21.6 nM

## GUACUGUACAAGAAGGUUGAUUUGCAUCAAGAUCCGAUUUACAUGAGGAUCACCCAUGUUUUAUCAAAGGAUAUUGGUACAACG
[3]
  apparent Kd: 11 nM
[4]
  apparent Kd: 66.8 nM

Source: the EternaBench riboswitch data
